Experimental data from ChEMBL document CHEMBL1153724, “Multivalent binding oligomers inhibit HIV Tat-TAR interaction critical for viral replication” (Bioorg Med Chem Lett, 2009).
Calls of active or inactive are those of the source. The rule behind the calls is not given here.

Legend:
Nucleic Acid [1] = test: Inhibition of fluorescein labeled Tat-peptide binding to HIV1 TAR RNA after 60 mins by FRET assay; assay type: nucleic-acid assay, Human immunodeficiency virus 1
Outline: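 Competition assay: inhibition of association between TAR RNA and a fluorescently labeled Tat-derived peptide, read by fluorescence; IC50 values derived.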

[2] = Cytotoxicity in human HeLa cells transfected with HIV Tat-LTR by FITC-conjugated DAPI staining by fluorescence microscopy; assay type: cell-based; conditions: read-out: TC50 (the source's name)
[3] = Inhibition of HIV1 Rev transfected in human HeLa cells after 48 hrs by duel luciferase reporter gene assay; assay type: cell-based; conditions: Human immunodeficiency virus 1, HeLa
Outline: (§1)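 Analogous stably modified HeLa dual-luciferase system for Rev-RRE function, used as a specificity control; activity followed by luminescence up to 100 μM.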

[4] = system: Human immunodeficiency virus 1; test: Antiviral activity against HIV1 Ba-L infected in PBMCs assessed as reverse transcriptase activity after 7 days by MTS assay; assay type: functional, organism-based; conditions: Human immunodeficiency virus 1, Ba-L, 168 h
[5] = Cytotoxicity in human HeLa cells transfected with HIV Rev-LTR by FITC-conjugated DAPI staining by fluorescence microscopy; assay type: cell-based; conditions: read-out: TC50 (the source's name)
PBMC = test: Cytotoxicity against human PBMC cells by XTT assay; assay type: cell-based
Nucleic Acid [6] = test: Inhibition of fluorescein labeled Rev binding to HIV1 RRE RNA assessed as decrease of fluorescent anisotropy at 20 uM after 1 hour by fluorescence polarization-based assay; assay type: nucleic-acid assay, Human immunodeficiency virus 1
Outline: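 Competition assay tracking Rev binding to RRE by fluorescence; tested up to 20 μM.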

[7] = system: Human immunodeficiency virus 1; test: Antiviral activity against HIV1 BCF02 infected in PBMCs assessed as reverse transcriptase activity after 7 days by XTT assay; assay type: functional, organism-based; conditions: Human immunodeficiency virus 1, BCF02, 168 h
[8] = system: Human immunodeficiency virus 1; test: Antiviral activity against HIV1 HT/92/599 infected in PBMCs assessed as reverse transcriptase activity after 7 days by XTT assay; assay type: functional, organism-based; conditions: Human immunodeficiency virus 1, HT/92/599, 168 h
[9] = system: Human immunodeficiency virus 1; test: Antiviral activity against HIV1 97ZA003 infected in PBMCs assessed as reverse transcriptase activity after 7 days by XTT assay; assay type: functional, organism-based; conditions: Human immunodeficiency virus 1, 97ZA003, 168 h
[10] = system: Human immunodeficiency virus 1; test: Antiviral activity against HIV1 JV1083 infected in PBMCs assessed as reverse transcriptase activity after 7 days by XTT assay; assay type: functional, organism-based; conditions: Human immunodeficiency virus 1, JV1083, 168 h
[11] = system: Human immunodeficiency virus 1; test: Antiviral activity against HIV1 UG/92/001 infected in PBMCs assessed as reverse transcriptase activity after 7 days by XTT assay; assay type: functional, organism-based; conditions: Human immunodeficiency virus 1, UG/92/001, 168 h
[12] = system: Human immunodeficiency virus 1; test: Inhibition of HIV1 viral entry into the human TZM-bl cells assessed as decrease of luminescence at 25 uM after 18 hrs by luciferase reporter gene assay; assay type: functional, organism-based
Outline: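 Viral entry checked in TZM-bl cells with a cell-based entry inhibition assay at concentrations up to 25 μM.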

[13] = system: Human immunodeficiency virus 1; test: Antiviral activity against HIV1 BR/93/020 infected in PBMCs assessed as reverse transcriptase activity after 7 days by XTT assay; assay type: functional, organism-based; conditions: Human immunodeficiency virus 1, BR/93/020, 168 h
[14] = system: Human immunodeficiency virus 1; test: Antiviral activity against HIV1 CMU06 infected in PBMCs assessed as reverse transcriptase activity after 7 days by XTT assay; assay type: functional, organism-based; conditions: Human immunodeficiency virus 1, CMU06, 168 h
[15] = system: Human immunodeficiency virus 1; test: Antiviral activity against HIV1 UG/92/029 infected in PBMCs assessed as reverse transcriptase activity after 7 days by XTT assay; assay type: functional, organism-based; conditions: Human immunodeficiency virus 1, UG/92/029, 168 h
Nucleic Acid [16] = test: Selectivity for HIV1 TAR RNA over HIV1 RRE RNA; assay type: nucleic-acid assay; conditions: Human immunodeficiency virus 1
Nucleic Acid [17] = test: Induction of aggregation of 32P labeled HIV1 TAR RNA after 60 mins by native gel electrophoresis; assay type: nucleic-acid assay, Human immunodeficiency virus 1
HeLa = test: Inhibition of HIV1 Rev transfected in human HeLa cells up to 100 uM after 48 hrs by duel luciferase reporter gene assay; assay type: cell-based; conditions: Human immunodeficiency virus 1; outline: as §1

EC50 (Nucleic Acid [1]) [nM]	IC50 [3] [µM]	IC50 (Nucleic Acid [6]) [µM]	SMILES	CC50 [2] [µM]	IC50 [4] [µM]	CC50 [5] [µM]	IC50 (PBMC) [µM]	also measured
3940			C[C@@H](CN[C@H](CN[C@H](CN[C@H](CN[C@H](CNCCC(N)=O)Cc1ccc(O)cc1)Cc1ccc(O)cc1)Cc1ccc(O)cc1)Cc1ccc(O)cc1)NC[C@@H](N)Cc1ccc(O)cc1					
180			C[C@@H](CN[C@H](CN[C@H](CN[C@H](CNCCC(N)=O)Cc1ccc(O)cc1)Cc1ccc(O)cc1)Cc1ccc(O)cc1)NC[C@H](Cc1ccc(O)cc1)NC[C@H](Cc1ccc(O)cc1)NC[C@H](Cc1ccc(O)cc1)NC[C@@H](N)Cc1ccc(O)cc1	2.4				
240			NCCCC[C@@H](CN[C@H](CNCCC(N)=O)Cc1ccc(O)cc1)NC[C@H](Cc1ccc(O)cc1)NC[C@H](CCCCN)NC[C@H](Cc1c[nH]c2ccccc12)NC[C@@H](N)Cc1ccc(O)cc1	12				
180			NC(=O)CCNC[C@H](Cc1ccc(O)cc1)NC[C@H](Cc1ccc(O)cc1)NC[C@H](Cc1ccc(O)cc1)NC[C@H](Cc1ccc(O)cc1)NC[C@H](Cc1ccc(O)cc1)NC[C@H](Cc1ccc(O)cc1)NC[C@H](Cc1ccc(O)cc1)NC[C@@H](N)Cc1ccc(O)cc1					
450	> 100		NCCCC[C@@H](CN[C@H](CN[C@H](CN[C@H](CNCCC(N)=O)Cc1ccc(O)cc1)Cc1ccc(O)cc1)Cc1ccc(O)cc1)NC[C@H](Cc1ccc(O)cc1)NC[C@@H](N)Cc1ccc(O)cc1	> 100	7	> 100	80	
500	60	> 20	C[C@@H](CN[C@H](CN[C@H](CN[C@H](CNCCC(N)=O)Cc1ccc(O)cc1)Cc1ccc(O)cc1)Cc1ccc(O)cc1)NC[C@H](Cc1ccc(O)cc1)NC[C@H](Cc1ccc(O)cc1)NC[C@@H](N)Cc1ccc(O)cc1	> 100	4	> 100	55	IC50 [7]: 16.3 µM; IC50 [8]: 4.5 µM; IC50 [9]: 25 µM; IC50 [10]: 11.9 µM; IC50 [11]: 2.3 µM; inhibition [12]: inactive; IC50 [13]: 5.1 µM; IC50 [14]: 18.2 µM; IC50 [15]: 2.3 µM
1700	34	> 20	NC(=O)CCNC[C@H](Cc1ccc(O)cc1)NC[C@H](Cc1ccc(O)cc1)NC[C@H](Cc1ccc(O)cc1)NC[C@H](Cc1ccc(O)cc1)NC[C@H](Cc1ccc(O)cc1)NC[C@@H](N)Cc1ccc(O)cc1	> 100	2	> 100	76	IC50 [7]: 18.9 µM; IC50 [8]: 8.8 µM; IC50 [9]: 27 µM; IC50 [10]: 13.1 µM; IC50 [11]: 6 µM; Selectivity Index (Nucleic Acid [16]): 20; inhibition [12]: inactive; IC50 [13]: 4.7 µM; IC50 [14]: 19 µM; EC50 (Nucleic Acid [17]): 40 µM; IC50 [15]: 6.7 µM
8900		> 20	NC(=O)CCNC[C@H](Cc1ccc(O)cc1)NC[C@H](Cc1ccc(O)cc1)NC[C@H](Cc1ccc(O)cc1)NC[C@@H](N)Cc1ccc(O)cc1		11		46	EC50 (Nucleic Acid [17]): 450 µM
1930			C[C@@H](CN[C@H](CNCCC(N)=O)Cc1ccc(O)cc1)NC[C@H](Cc1ccc(O)cc1)NC[C@H](Cc1ccc(O)cc1)NC[C@H](Cc1ccc(O)cc1)NC[C@@H](N)Cc1ccc(O)cc1					
83800	> 100	> 50	NC(=O)CCNC[C@H](Cc1ccc(O)cc1)NC[C@H](Cc1ccc(O)cc1)NC[C@@H](N)Cc1ccc(O)cc1	> 100		> 100		EC50 (Nucleic Acid [17]): 490 µM
3320			C[C@@H](CN[C@H](CN[C@H](CNCCC(N)=O)Cc1ccc(O)cc1)Cc1ccc(O)cc1)NC[C@H](Cc1ccc(O)cc1)NC[C@H](Cc1ccc(O)cc1)NC[C@@H](N)Cc1ccc(O)cc1					
300			NCCCC[C@@H](CN[C@H](CN[C@H](CN[C@H](CNCCC(N)=O)Cc1ccc(O)cc1)Cc1ccc(O)cc1)Cc1ccc(O)cc1)NC[C@H](Cc1c[nH]c2ccccc12)NC[C@@H](N)Cc1ccc(O)cc1					
1630	> 100	> 20	C[C@@H](CN[C@H](CN[C@H](CN[C@H](CNCCC(N)=O)Cc1ccc(O)cc1)Cc1ccc(O)cc1)Cc1ccc(O)cc1)NC[C@H](Cc1ccc(O)cc1)NC[C@@H](N)Cc1ccc(O)cc1	> 100	5	> 100	56	IC50 [7]: 20.1 µM; inhibition (HeLa): inactive; IC50 [8]: 12.7 µM; IC50 [9]: 32 µM; IC50 [10]: 17.8 µM; IC50 [11]: 5.1 µM; Selectivity Index (Nucleic Acid [16]): 20; inhibition [12]: inactive; IC50 [13]: 7.5 µM; IC50 [14]: 7.7 µM; IC50 [15]: 4.5 µM
360			NCCCC[C@@H](CN[C@H](CNCCC(N)=O)Cc1ccc(O)cc1)NC[C@H](Cc1ccc(O)cc1)NC[C@H](CCCCN)NC[C@H](Cc1ccc(O)cc1)NC[C@@H](N)Cc1ccc(O)cc1	38				
13900			C[C@H](N)CN[C@@H](C)CN[C@@H](C)CN[C@@H](C)CN[C@@H](C)CN[C@H](CNCCC(N)=O)Cc1ccc(O)cc1					
2960	> 100	> 20	NC(=O)CCNC[C@H](Cc1ccc(O)cc1)NC[C@H](Cc1ccc(O)cc1)NC[C@H](Cc1ccc(O)cc1)NC[C@H](Cc1ccc(O)cc1)NC[C@@H](N)Cc1ccc(O)cc1	> 100	9	> 100	67	EC50 (Nucleic Acid [17]): 220 µM
470			NC(=O)CCNC[C@H](Cc1ccc(O)cc1)NC[C@H](Cc1ccc(O)cc1)NC[C@H](Cc1ccc(O)cc1)NC[C@H](Cc1ccc(O)cc1)NC[C@H](Cc1ccc(O)cc1)NC[C@H](Cc1ccc(O)cc1)NC[C@@H](N)Cc1ccc(O)cc1					
3260			C[C@H](N)CN[C@H](CN[C@H](CN[C@H](CN[C@H](CN[C@H](CNCCC(N)=O)Cc1ccc(O)cc1)Cc1ccc(O)cc1)Cc1ccc(O)cc1)Cc1ccc(O)cc1)Cc1ccc(O)cc1					
